Assay results taken from ChEMBL document CHEMBL3351672, “Saccharin derivatives as inhibitors of interferon-mediated inflammation” (J Med Chem, 2014).
The source made the active and inactive calls. The calls are words filed in the database; no cut-off is given here.

What was measured:
RAW264.7 [1] = experiment: Antiinflammatory activity in mouse RAW264.7 cells assessed as inhibition of LPS-induced nitric oxide production; assay type: functional, cell-based
How it was run: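 RAW 264.7 cells stimulated with 20 ng/mL LPS plus a range of compound concentrations; nitric oxide output measured. Data normalized so LPS + solvent = 100% and untreated cells = 0% activation; IC50 fitted from dose–response, points averaged over nine replicates (SD).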

RAW264.7 [2] = experiment: Cytotoxicity against mouse RAW264.7 cells assessed as cell viability by WST1 assay; assay type: cell-based; details: read-out: LC50 (the source's name) (converted)
How it was run: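 RAW 264.7 mouse macrophages were stimulated with 20 ng/mL LPS and given a range of compound concentrations, alongside the nitric oxide inhibition assay. Cell viability was measured at each tested concentration. LC50 was taken as the concentration giving 50% cell viability.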

RAW264.7 [3] = experiment: Inhibition of IFNgamma-induced iNOS mRNA expression in mouse RAW264.7 cells at 1 to 50 uM after 16 hrs by RT-PCR analysis; assay type: functional
RAW264.7 [4] = experiment: Antiinflammatory activity in mouse RAW264.7 cells assessed as inhibition of poly I:C-induced nitric oxide production; assay type: functional, cell-based
How it was run: (§1)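 RAW 264.7 cells stimulated with Pam2CSK4 (TLR2/6 ligand) or Poly I:C (TLR3 ligand) with varying compound concentrations; NO production read out. Normalized to agonist + solvent (100%) versus untreated (0%); IC50 from dose–response curves, nine replicates averaged, SD shown.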

RAW264.7 [5] = experiment: Antiinflammatory activity in mouse RAW264.7 cells assessed as inhibition of pam2CSK4-induced nitric oxide production; assay type: functional, cell-based; how it was run: as §1
RAW264.7 [6] = experiment: Inhibition of LPS-induced iNOS mRNA expression in mouse RAW264.7 cells at 10 to 100 uM after 20 hrs by RT-PCR analysis; assay type: functional
How it was run: (§2)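 RAW 264.7 cells incubated 20 h with 20 ng/mL LPS and varying compound concentrations; iNOS mRNA quantified by real-time PCR, ligand-induced cells set to fold change 1. Three biological replicates, each in technical duplicate; SD reported.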

[7] = Inhibition of JAK/STAT signaling pathway in LPS-induced mouse RAW264.7 cells assessed as change in NOS2 mRNA expression by RT-PCR analysis relative to control; assay type: cell-based
[8] = Inhibition of JAK/STAT signaling pathway in LPS-induced mouse RAW264.7 cells assessed as change in Cebpb mRNA expression by RT-PCR analysis relative to control; assay type: cell-based
RAW264.7 [9] = experiment: Inhibition of TNFalpha production in mouse RAW264.7 cells at 0.5 to 1 uM by ELISA; assay type: functional, cell-based
How it was run: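 TNF-α cytokine levels from compound-treated RAW 264.7 cells measured by commercial ELISA.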

RAW264.7 [10] = experiment: Inhibition of LPS-induced iNOS mRNA expression in mouse RAW264.7 cells after 20 hrs by RT-PCR analysis; assay type: functional, cell-based; how it was run: as §2
RAW264.7 [11] = experiment: Inhibition of LPS-induced iNOS protein expression in mouse RAW264.7 cells after 20 hrs by Western blot analysis; assay type: functional, cell-based
How it was run: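 RAW 264.7 cells treated with LPS and varying compound concentrations; iNOS protein detected by Western blot using a pan-NOS antibody.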

[12] = molecular target: T1, Nuclear factor NF-kappa-B complex (Homo sapiens) (UniProt Q00653+P19838+Q04206); experiment: Inhibition of LPS-induced NFkappaB activation in human HEK293T cells at 0.5 to 1 uM after 18 to 24 hrs by secreted embryonic alkaline phosphatase reporter gene assay; assay type: cell-based; details: HEK-293T
How it was run: (§3)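 NF-κB activation monitored by secreted embryonic alkaline phosphatase reporter in HEK 293T cells stimulated via TLR4 or TLR3; compound tested at concentrations […].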

[13] = Inhibition of JAK/STAT signaling pathway in LPS-induced mouse RAW264.7 cells assessed as change in Gtp1 mRNA expression by RT-PCR analysis relative to control; assay type: cell-based
[14] = molecular target: T1, Nuclear factor NF-kappa-B complex (Homo sapiens); experiment: Inhibition of TNFalpha-induced NFkappaB activation in human HEK293T cells at 0.5 to 1 uM after 18 to 24 hrs by secreted embryonic alkaline phosphatase reporter gene assay; assay type: cell-based; details: HEK-293T
[15] = Inhibition of JAK/STAT signaling pathway in LPS-induced mouse RAW264.7 cells assessed as inhibition of IFNgamma-induced nitric oxide production; assay type: cell-based
How it was run: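 JAK/STAT1 signalling activated in RAW 264.7 cells with 5 ng/mL IFN-γ alongside varying compound concentrations; NO production measured. Values normalized with ligand + solvent as 100% and untreated cells as 0%; IC50 derived from dose–response.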

RAW264.7 [16] = experiment: Cytotoxicity against mouse RAW264.7 cells assessed as cell viability up to 100 uM by WST1 assay; assay type: cell-based
How it was run: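 Cell viability assay run on the compound-treated RAW 264.7 cultures at each tested concentration; LC50 taken as concentration giving 50% viability.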

[17] = tested on: RAW 264.7 cells (Mus musculus); experiment: Antiinflammatory activity in mouse RAW264.7 cells assessed as inhibition of LPS-induced nitric oxide production
[18] = molecular target: T1, Nuclear factor NF-kappa-B complex (Homo sapiens); experiment: Inhibition of poly I:C-induced NFkappaB activation in human HEK293T cells at 0.5 to 1 uM after 18 to 24 hrs by secreted embryonic alkaline phosphatase reporter gene assay; assay type: cell-based; details: HEK-293T; how it was run: as §3

T1 sequence (P19838 whole entry, looked up): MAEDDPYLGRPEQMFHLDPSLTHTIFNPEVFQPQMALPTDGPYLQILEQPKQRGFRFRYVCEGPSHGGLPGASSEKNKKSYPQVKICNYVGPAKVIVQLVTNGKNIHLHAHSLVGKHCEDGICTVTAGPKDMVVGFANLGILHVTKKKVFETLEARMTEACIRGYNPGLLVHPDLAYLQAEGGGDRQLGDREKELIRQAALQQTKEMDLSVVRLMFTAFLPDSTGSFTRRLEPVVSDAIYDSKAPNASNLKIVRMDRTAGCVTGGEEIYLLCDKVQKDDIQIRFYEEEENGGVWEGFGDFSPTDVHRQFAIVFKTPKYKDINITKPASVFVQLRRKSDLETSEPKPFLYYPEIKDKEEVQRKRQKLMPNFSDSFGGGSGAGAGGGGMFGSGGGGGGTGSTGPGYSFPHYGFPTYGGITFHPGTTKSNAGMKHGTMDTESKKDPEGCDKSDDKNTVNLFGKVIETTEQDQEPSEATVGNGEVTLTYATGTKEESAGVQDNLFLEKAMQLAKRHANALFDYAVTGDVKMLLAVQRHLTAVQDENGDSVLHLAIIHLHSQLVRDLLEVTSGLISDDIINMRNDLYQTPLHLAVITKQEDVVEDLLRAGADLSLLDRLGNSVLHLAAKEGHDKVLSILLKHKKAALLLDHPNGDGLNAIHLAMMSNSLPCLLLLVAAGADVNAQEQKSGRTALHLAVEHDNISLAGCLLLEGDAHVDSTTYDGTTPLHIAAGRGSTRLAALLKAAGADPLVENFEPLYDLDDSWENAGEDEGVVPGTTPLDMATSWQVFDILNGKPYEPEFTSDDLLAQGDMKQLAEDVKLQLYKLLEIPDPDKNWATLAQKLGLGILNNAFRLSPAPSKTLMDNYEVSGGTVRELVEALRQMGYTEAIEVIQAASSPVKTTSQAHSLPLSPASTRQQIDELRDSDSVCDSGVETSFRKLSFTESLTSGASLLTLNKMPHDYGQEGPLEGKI
T1 sequence (Q00653 whole entry, looked up): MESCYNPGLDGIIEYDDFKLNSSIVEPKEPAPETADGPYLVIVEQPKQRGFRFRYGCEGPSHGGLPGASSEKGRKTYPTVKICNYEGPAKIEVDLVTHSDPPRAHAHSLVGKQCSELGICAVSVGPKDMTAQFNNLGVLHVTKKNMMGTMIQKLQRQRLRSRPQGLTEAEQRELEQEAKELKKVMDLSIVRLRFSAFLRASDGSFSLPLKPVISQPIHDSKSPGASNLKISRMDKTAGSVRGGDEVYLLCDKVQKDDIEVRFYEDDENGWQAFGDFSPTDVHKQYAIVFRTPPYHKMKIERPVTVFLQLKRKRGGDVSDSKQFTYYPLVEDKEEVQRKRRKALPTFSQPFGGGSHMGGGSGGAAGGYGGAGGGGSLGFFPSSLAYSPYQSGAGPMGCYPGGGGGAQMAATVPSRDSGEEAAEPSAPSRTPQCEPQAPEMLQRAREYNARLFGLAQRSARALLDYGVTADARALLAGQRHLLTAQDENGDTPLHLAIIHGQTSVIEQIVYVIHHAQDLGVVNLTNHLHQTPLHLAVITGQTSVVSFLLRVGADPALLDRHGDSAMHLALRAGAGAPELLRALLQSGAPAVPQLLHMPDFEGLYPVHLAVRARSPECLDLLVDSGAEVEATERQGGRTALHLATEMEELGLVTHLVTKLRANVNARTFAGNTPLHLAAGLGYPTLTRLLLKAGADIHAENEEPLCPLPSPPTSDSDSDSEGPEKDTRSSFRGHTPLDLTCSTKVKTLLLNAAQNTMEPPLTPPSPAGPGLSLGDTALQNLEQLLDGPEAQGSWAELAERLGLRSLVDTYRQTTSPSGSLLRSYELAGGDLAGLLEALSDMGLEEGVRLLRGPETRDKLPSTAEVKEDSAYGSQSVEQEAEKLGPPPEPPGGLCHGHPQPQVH
T1 sequence (Q04206 whole entry, looked up): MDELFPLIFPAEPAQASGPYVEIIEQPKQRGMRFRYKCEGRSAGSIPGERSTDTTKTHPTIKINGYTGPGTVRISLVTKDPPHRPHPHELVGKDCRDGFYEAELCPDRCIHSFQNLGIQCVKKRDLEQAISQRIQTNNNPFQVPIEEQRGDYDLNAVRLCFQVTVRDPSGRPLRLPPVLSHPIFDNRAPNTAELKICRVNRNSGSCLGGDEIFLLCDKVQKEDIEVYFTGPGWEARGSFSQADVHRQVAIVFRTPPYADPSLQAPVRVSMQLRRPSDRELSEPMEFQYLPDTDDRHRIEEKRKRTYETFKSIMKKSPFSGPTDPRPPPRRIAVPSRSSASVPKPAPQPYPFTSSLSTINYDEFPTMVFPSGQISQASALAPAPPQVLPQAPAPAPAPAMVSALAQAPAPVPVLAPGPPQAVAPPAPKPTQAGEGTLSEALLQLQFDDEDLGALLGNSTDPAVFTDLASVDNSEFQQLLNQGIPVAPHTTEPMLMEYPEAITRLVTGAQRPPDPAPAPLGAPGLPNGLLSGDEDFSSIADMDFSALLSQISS

Compound	IC50 (RAW264.7 [1])	CC50 (RAW264.7 [2])	further results
CC(C)(C)OC(=O)N(C(=O)OC(C)(C)C)C(=O)c1ccc(CN2C(=O)c3ccccc3S2(=O)=O)cc1	33.4 µM	> 100 µM	
CC(C)(C)OC(=O)N(Cc1ccco1)C(=O)c1ccc(CN2Cc3ccccc3C2=O)cc1	51.8 µM	95.2 µM	
CC(C)(C)OC(=O)N(Cc1ccco1)C(=O)c1ccc(CN2Cc3ccccc3S2(=O)=O)cc1	10.6 µM	> 100 µM	
CC(C)(C)OC(=O)N(Cc1ccco1)C(=O)c1ccc(CN2C(=O)c3ccccc3C2=O)cc1	3.45 µM	> 100 µM	
CC(C)(C)OC(=O)N(CCc1ccco1)C(=O)c1ccc(CN2C(=O)c3ccccc3S2(=O)=O)cc1	48.6 µM	> 100 µM	
NC(=O)c1ccc(CN2C(=O)c3ccccc3S2(=O)=O)cc1	50.6 µM	> 100 µM	inhibition (INH) (RAW264.7 [3]): 50%
O=C(c1ccc(Cn2sc3ccccc3c2=O)cc1)N1CCCCC1	5.38 µM	70.3 µM	
CC1=C(c2cc[n+]([O-])cc2)S(=O)(=O)N(Cc2ccc(C(=O)N3CCCCC3)cc2)C1=O	79.4 µM	> 100 µM	
CN(C(=O)OC(C)(C)C)C(=O)c1ccc(CN2C(=O)c3ccccc3S2(=O)=O)cc1	42 µM	> 100 µM	
O=C(c1ccc(Cn2c(=O)c3ccccc3[s+]2[O-])cc1)N1CCCCC1 (centres undefined)	49 µM	> 100 µM	
CC1=C(c2ccc(C)c(C)c2)S(=O)(=O)N(Cc2ccc(C(=O)N3CCCCC3)cc2)C1=O	16.5 µM	> 100 µM	
CC(C)(C)OC(=O)c1ccc(CN2C(=O)c3ccccc3S2(=O)=O)cc1	10.6 µM	> 100 µM	
O=C(NCc1ccco1)c1ccc(CN2C(=O)c3ccccc3S2(=O)=O)cc1	24.3 µM	> 100 µM	
CC(=O)N(Cc1ccco1)C(=O)c1ccc(CN2C(=O)c3ccccc3S2(=O)=O)cc1	42.6 µM	> 100 µM	
O=C(NCc1ccco1)c1ccc(CN2C(=O)c3ccccc3C2=O)cc1	56 µM	> 100 µM	
O=C(c1ccc(CN2C(=O)c3ccccc3S2(=O)=O)cc1)N1CCCCC1	50.6 µM	69.2 µM	
COC(=O)N(Cc1ccco1)C(=O)c1ccc(CN2C(=O)c3ccccc3S2(=O)=O)cc1	76 µM	> 100 µM	
O=C(NCc1ccco1)c1ccc(CN2Cc3ccccc3C2=O)cc1	49.7 µM	> 100 µM	

Compound	IC50 (RAW264.7 [1])	CC50 (RAW264.7 [2])	further results
CN(Cc1ccco1)C(=O)c1ccc(CN2C(=O)c3ccccc3S2(=O)=O)cc1	79.6 µM	> 100 µM	
O=C(NCc1ccco1)c1ccc(Cn2sc3ccccc3c2=O)cc1	19.8 µM	> 100 µM	
O=C(c1ccc(CN2Cc3ccccc3S2(=O)=O)cc1)N1CCCCC1	44.3 µM	> 100 µM	
CC(C)(C)OC(=O)N(Cc1ccco1)C(=O)c1ccc(Cn2sc3ccccc3c2=O)cc1	68 µM	> 100 µM	inhibition (INH) (RAW264.7 [3]): 50%
CC(C)(C)OC(=O)NC(=O)c1ccc(CN2C(=O)c3ccccc3S2(=O)=O)cc1	64.7 µM	> 100 µM	
O=C(NCc1ccco1)c1ccc(CN2Cc3ccccc3S2(=O)=O)cc1	68.4 µM	> 100 µM	
CC1=C(c2ccc3ccccc3c2)S(=O)(=O)N(Cc2ccc(C(=O)N3CCCCC3)cc2)C1=O	9.61 µM	47.9 µM	
O=C(NCc1ccco1)c1ccc(Cn2c(=O)c3ccccc3[s+]2[O-])cc1 (centres undefined)	23.3 µM	> 100 µM	
O=C(NCc1ccco1)c1ccc(Cn2oc3ccccc3c2=O)cc1	49.3 µM	> 100 µM	
CC(C)(C)OC(=O)N(Cc1ccco1)C(=O)c1ccc(Cn2c(=O)c3ccccc3[s+]2[O-])cc1 (centres undefined)	68 µM	87.3 µM	
CC(C)(C)OC(=O)N(Cc1ccco1)C(=O)c1ccc(CN2C(=O)c3ccccc3S2(=O)=O)cc1	2.61 µM	> 100 µM	inhibition (INH) (RAW264.7 [3]): >70%; IC50 (RAW264.7 [4]): 10.9 µM; inhibition (RAW264.7 [4]): Dose-dependent effect; IC50 (RAW264.7 [5]): 1.69 µM; inhibition (RAW264.7 [5]): Dose-dependent effect; inhibition (INH) (RAW264.7 [6]): <=67%; Activity [7]: Active; inhibition (RAW264.7 [1]): Dose-dependent effect; Activity [8]: Active; inhibition (RAW264.7 [9]): inactive; inhibition (RAW264.7 [10]): Dose-dependent effect; inhibition (RAW264.7 [11]): Dose-dependent effect; inhibition [12]: inactive; Activity [13]: Active; inhibition [14]: inactive; IC50 [15]: 7.88 µM; inhibition [15]: Dose-dependent effect; Activity (RAW264.7 [16]): Non-toxic; IC50 [17]: 9.61 µM; inhibition [18]: inactive
CNC(=O)c1ccc(CN2C(=O)c3ccccc3S2(=O)=O)cc1	37.7 µM	> 100 µM	
O=C(c1ccc(CN2Cc3ccccc3C2=O)cc1)N1CCCCC1	21.9 µM	> 100 µM	
O=C(NCCc1ccco1)c1ccc(CN2C(=O)c3ccccc3S2(=O)=O)cc1	76.6 µM	> 100 µM	
O=C(c1ccc(Cn2oc3ccccc3c2=O)cc1)N1CCCCC1	16.8 µM	66.2 µM	
O=C(c1ccc(CN2C(=O)c3ccccc3C2=O)cc1)N1CCCCC1	> 100 µM	> 100 µM	
O=C(O)c1ccc(CN2C(=O)c3ccccc3S2(=O)=O)cc1	74.7 µM	> 100 µM	
CC(C)(C)OC(=O)N(Cc1ccco1)C(=O)c1ccc(Cn2oc3ccccc3c2=O)cc1	6.69 µM	> 100 µM	
